Assay [1] is described as follows: Induction of adiponectin biosynthesis in human BMMSC cells assessed as adiponectin level at 10 uM measured after 7 days by ELISA (IDX Control = 100 +/- 57 pg/ml). The assay is classed as functional, Mesenchymal stem cells. The conditions noted are these: time 7 day. For orientation: ELISA stands for enzyme-linked immunosorbent assay.
Assay [2] in a line: Induction of leptin biosynthesis in human BMMSC cells assessed as leptin level at 10 uM measured after 7 days by ELISA (RVB = 18 + /- 18 pg/ml). It is filed as functional, Mesenchymal stem cells. The conditions noted are these: time 7 day.
Assay [3] in a line: Induction of adiponectin biosynthesis in human BMMSC cells assessed as fold increase in production at 30 uM measured after 7 days by ELISA relative to IDX control. It is filed as functional, Mesenchymal stem cells. The settings on record: time 7 day, 168 h. The procedure, abridged:
(§1)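 Human bone-marrow MSCs grown in low-glucose DMEM (1 g/L) with 10% FBS, 1% penicillin-streptomycin and 1% Glutamax. Compounds were given in adipogenic IDX medium, refreshed on days 3 and 6. On day 7, supernatant adiponectin was quantified by Quantikine ELISA against the IDX control. Mean ± SD, n = 3 independent experiments; one-way ANOVA with post-hoc tests.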

The nature of assay [4]: Induction of leptin biosynthesis in human BMMSC cells assessed as fold increase in production at 30 uM measured after 10 days by ELISA relative to control. The settings on record: time 10 day.
The subject of assay [5] is Mesenchymal stem cells. Briefly: Induction of adipogenesis in human BMMSC cells assessed as increase in lipid droplet accumulation at 30 uM after 7 days by Oil red O and hematoxylin staining based assay relative to IDX control. The conditions noted are these: time 7.0 day. The assay is classed as functional, cell-based. In outline:
(§2)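 hBM-MSCs grown in low-glucose DMEM (1 g/L) with 10% FBS, Glutamax and penicillin-streptomycin, then differentiated in IDX medium containing compound, refreshed on days 3 and 6. On day 7, cells fixed in 10% neutral buffered formalin for 40 min and stained with 0.2% Oil Red O for 15 min, nuclei with hematoxylin. Dye eluted in isopropanol and read at 540 nm against IDX control.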

Assay [6] in a line: Induction of leptin biosynthesis in human BMMSC cells assessed as leptin level at 300 uM measured after 7 days by ELISA (RVB = 18 + /- 18 pg/ml). The conditions noted are these: time 7 day. It is filed as functional, Mesenchymal stem cells.
The nature of assay [7]: Induction of adiponectin biosynthesis in human BMMSC cells assessed as adiponectin level at 300 uM measured after 7 days by ELISA (IDX Control = 100 +/- 57 pg/ml). The settings on record: time 7 day. The assay is classed as functional, Mesenchymal stem cells. The procedure, abridged:
as §1

Assay [8] is described as follows: Induction of leptin biosynthesis in human BMMSC cells assessed as leptin level at 1 uM measured after 7 days by ELISA (RVB = 18 + /- 18 pg/ml). The settings on record: time 7 day. It is filed as functional, Mesenchymal stem cells.
Assay [9] is described as follows: Induction of adiponectin biosynthesis in human BMMSC cells assessed as adiponectin level at 5 uM measured after 7 days by ELISA (IDX Control = 100 +/- 57 pg/ml). It is filed as functional, Mesenchymal stem cells. The conditions noted are these: time 7 day. The procedure, abridged: as §1
Assay [10] in a line: Induction of leptin biosynthesis in human BMMSC cells assessed as leptin level at 5 uM measured after 7 days by ELISA (RVB = 18 + /- 18 pg/ml). The assay is classed as functional, Mesenchymal stem cells. The settings on record: time 7 day.
In assay [11] the test system is Mesenchymal stem cells. Briefly: Induction of adipogenesis in human BMMSC cells assessed as increase in lipid droplet accumulation at 5 uM after 7 days by Oil red O and hematoxylin staining based assay relative to IDX control. The assay is classed as functional, cell-based. The settings on record: time 7.0 day. The procedure, abridged: as §2
The nature of assay [12]: Induction of adiponectin biosynthesis in human BMMSC cells assessed as adiponectin level measured after 7 days by ELISA. The settings on record: Mesenchymal stem cells, 168 h.

Activity calls are given as the source filed them. The calls are words filed in the database; no cut-off is given here.

The EC50 is the concentration needed to bring the measured effect to its halfway point.

Regarding `Cc1cc(O)c(C(=O)/C=C/c2ccc(F)c(F)c2)c(=O)o1`, the Activity in assay [1] came out at 432 pg/mL; in assay [2] it was 76 pg/mL.

`COc1cc(/C=C/C(=O)c2c(O)cc(C)oc2=O)ccc1O` (stereo in doubt; form 1) [listing 1 of 2 here]: the “fold change (FC)” value in [3] was 3.3.

In the case of `Cc1cc(O)c(C(=O)/C=C/c2ccccn2)c(=O)o1`, the results for the Activity in [1] and in assay [2] were 396 pg/mL and 95 pg/mL, respectively.

Consider `COc1cc(/C=C/C(=O)c2c(O)cc(C)oc2=O)ccc1O` (stereo in doubt; form 2), for which the Activity in assay [1] was 399 pg/mL; in assay [2] it was 82 pg/mL. Besides, the “fold change (FC)” value in assay [4] was 2.58; in assay [3], 3.18.

For the compound `Cc1cc(O)c(C(=O)/C=C/c2ccoc2)c(=O)o1`, the Activity in [1] was found to be 320 pg/mL; in assay [2] it was 171 pg/mL.

Consider `COc1cc(/C=C/C(=O)c2c(O)cc(C)oc2=O)ccc1O` (stereo in doubt; form 1) [listing 2 of 2 here], for which the outcome in assay [5] was Active.

With `Cc1cc(O)c(C(=O)/C=C/c2ccsc2)c(=O)o1`, the values for the Activity in [1] and in [2] were 486 pg/mL and 193 pg/mL, respectively.

Take `COc1ccc(/C=C/C(=O)c2c(O)cc(C)oc2=O)cc1OC`: the values for the Activity in [1] and in assay [2] were 747 pg/mL and 80 pg/mL, respectively.

Turning to `CC(=O)Oc1ccccc1C(=O)O` [ASPIRIN], the Activity in assay [6] turned out to be 20 pg/mL; in assay [7], 330 pg/mL.

In the case of `Cc1cc(O)c(C(=O)/C=C/c2c[nH]c3ccccc23)c(=O)o1`, the Activity turned out to be 396 pg/mL in [1] and 41 pg/mL in assay [2].

`Cc1cc(O)c(C(=O)/C=C/c2ccc(F)cc2)c(=O)o1`: the Activity in assay [1] turned out to be 576 pg/mL; in assay [2], 30 pg/mL.

For `Cc1cc(O)c(C(=O)/C=C/c2ccc(C)c(C)c2)c(=O)o1`, the Activity in assay [1] was found to be 438 pg/mL; in assay [2] it was 17 pg/mL.

In the case of `Cc1cc(O)c(C(=O)/C=C/c2cc(F)cc(F)c2)c(=O)o1`, the results for the Activity in [1] and in [2] were 172 pg/mL and 33 pg/mL, respectively.

As for `C[C@@H]1C[C@H]2[C@@H]3CCC4=CC(=O)C=C[C@]4(C)[C@@]3(F)[C@@H](O)C[C@]2(C)[C@@]1(O)C(=O)CO` [DEXAMETHASONE], in assay [8], the Activity is 632 pg/mL.

With `Cc1cc(O)c(C(=O)/C=C/c2ccc(O)c(O)c2)c(=O)o1`, the Activity came to 243 pg/mL in assay [1] and 16 pg/mL in assay [2].

Regarding `COc1ccc(Cl)cc1C(=O)NCCc1ccc(S(=O)(=O)NC(=O)NC2CCCCC2)cc1` [GLYBURIDE], the Activity came to 475 pg/mL in assay [9] and 30 pg/mL in [10]. Also, in assay [11], the result was Active.

With `CCc1ccc(CCOc2ccc(CC3SC(=O)NC3=O)cc2)nc1` (configuration not stated) [PIOGLITAZONE], the Activity in assay [9] was 812 pg/mL; in assay [10], 33 pg/mL. Moreover, in assay [11], the result was Active. Further, in [12], the EC50 was 600 nM.

For `Cc1cc(O)c(C(=O)/C=C/c2ccc3c(c2)OCO3)c(=O)o1`, the values for the Activity in assay [1] and in [2] were 208 pg/mL and 91 pg/mL, respectively.

For `Cc1cc(O)c(C(=O)/C=C/c2ccccc2)c(=O)o1`, the Activity stood at 580 pg/mL in assay [1] and 38 pg/mL in [2].

Turning to `COc1cc(/C=C/C(=O)c2c(O)cc(C)oc2=O)ccc1F`, the figures for the Activity in [1] and in [2] were 567 pg/mL and 40 pg/mL, respectively.

For the origin of these results see ChEMBL document CHEMBL5385854, “Discovery of PPARγ and glucocorticoid receptor dual agonists to promote the adiponectin and leptin biosynthesis in human bone marrow mesenchymal stem cells” (Eur J Med Chem, 2023).
